Test results: ChEMBL document CHEMBL2331390, “Telomere shortening and cell senescence induced by perylene derivatives in A549 human lung cancer cells” (Bioorg Med Chem, 2013)
Activity calls are given as the source filed them. No cut-off for these calls is given here.

Columns and labels:
A549 [1] = assay: Cytotoxicity against human A549 cells assessed as colony formation at 0.8 uM incubated for 24 days followed by subculturing in compound-free medium measured after 14 days by crystal violet staining method relative to control; assay type: functional
In short: (§1)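 A549 cells from the long-term culture (0.4 or 0.8 μM, medium changed every 3 days, replated every 6 days) were collected on the stated day. 2×10^3 cells seeded per 10-cm dish, fed every 4-5 days. Colonies stained with crystal violet after 14 days and counted; expressed as % of control. Controls under 25 colonies excluded. Three independent experiments.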

A549 [2] = assay: Cytotoxicity against human A549 cells assessed as reduction in colony formation incubated for 24 days followed by subculturing in compound-free medium measured after 14 days by crystal violet staining method; assay type: functional, cell-based; in short: as §1
Homo sapiens [3] = species on record: Homo sapiens; assay: Binding affinity to human TERT2 5'-GGGGGCTGGGCCGGGGACCCGGGAGGGGTCGGGACGGGGCGGGG-3' DNA assessed as induction of intermolecular G-quadruplex formation at 8 to 32 uM after 10 hrs by PAGE analysis
In short: (§2)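 FAM-labeled G-rich strand (2 µM) and complementary C-rich strand (2 µM) with compound in 10 mM Tris-HCl pH 7.4, 100 mM KCl. Heated to 95 °C for 5 min, slowly cooled to 55 °C, held 10 h, then cooled to 4 °C. Duplex vs G-quadruplex resolved on 16% native PAGE with 50 mM KCl (4 °C, 350 V, 10 h) and fluorescence-imaged.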

Homo sapiens [4] = species on record: Homo sapiens; assay: Binding affinity to human telomeric 5'-AGATAGTTAGGGTTAGGGTTAGGGTTAGGGTT-3' DNA assessed as induction of intramoleculsr G-quadruplex formation after 10 hrs by PAGE analysis; in short: as §2
A549 [5] = assay: Antiproliferative activity against human A549 cells assessed as cell division arrest at 0.8 uM measured on day 36; assay type: functional, cell-based
In short: (§3)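 A549 cells (1.5×10^5) seeded in RPMI 1640 + 10% FBS with 0.4 or 0.8 μM perylene or medium only. Medium changed every 3 days. Every 6 days, at confluence, cells were trypsinized, counted by hemocytometer and replated at 1.5×10^5. Population doublings n = (log Pn − log P0)/log 2, cumulated against time. Three independent experiments.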

A549 [6] = assay: Binding affinity to human TERT promoter DNA sequence in human A549 cells assessed as decrease in TERT mRNA expression at 6 uM after 24 hrs by semi-quantitative PCR analysis relative to control; assay type: cell-based; design: scale not given: the % may be the effect or the level left
In short: (§4)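 A549 cells (3.0×10^5) grown 24 h in RPMI 1640 + 10% FBS at 37 °C, 5% CO2, then exposed to compound for 24 h. Total RNA by Trizol, reverse transcribed, hTERT amplified with specific primers. Semi-quantitative and real-time SYBR Green PCR (45 cycles), standard-curve method, normalized to GAPDH. Three independent experiments.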

A549 [7] = assay: Cytotoxicity against human A549 cells assessed as colony formation at 0.8 uM incubated for 6 days followed by subculturing in compound-free medium measured after 14 days by crystal violet staining method relative to control; assay type: functional; in short: as §1
A549 [8] = assay: Binding affinity to human TERT promoter DNA sequence in human A549 cells assessed as telomere restriction fragment length at 0.4 uM after 54 days by TeloTAGGG-based chemiluminescence assay (reference value: 3.6 kb); assay type: cell-based
In short: (§5)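 Genomic DNA from A549 cells kept long-term with 0.4 or 0.8 μM compound (medium changed every 3 days, replated every 6 days). DNA isolated with DNAzol. 2 µg digested with RsaI/HinfI, run on 0.8% agarose, Southern-blotted, hybridized with DIG-labeled telomeric probe, anti-DIG alkaline phosphatase, chemiluminescence. Mean TRF = Σ(ODi)/Σ(ODi/Li).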

A549 [9] = assay: Antiproliferative activity against human A549 cells assessed as effect on population doubling at 0.4 uM up to 42 days; assay type: functional, cell-based; in short: as §3
A549 [10] = assay: Antiproliferative activity against human A549 cells assessed as decrease in population doubling at 0.8 uM after 18 days; assay type: functional, cell-based; in short: as §3
A549 [11] = assay: Binding affinity to human TERT promoter DNA sequence in human A549 cells assessed as telomere restriction fragment length at 0.8 uM after 6 days by TeloTAGGG-based chemiluminescence assay (reference value: 3.6 kb); assay type: cell-based; in short: as §5
Homo sapiens [12] = species on record: Homo sapiens; assay: Binding affinity to human TERT1 5'-AAGGGGAGGGGCTGGGAGGGCCCGGA-3' DNA assessed as induction of intramoleculsr G-quadruplex formation after 10 hrs by PAGE analysis; in short: as §2
[13] = Binding affinity to TSG4 primer DNA (unknown origin) assessed as inhibition of telomerase-mediated extension of primer […] by fluorescence-based TRAP assay
In short: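 Cell-free TRAP. Compound preincubated with TSG4 primer in telomerase buffer (20 mM Tris-HCl pH 7.4, 1.5 mM MgCl2, 63 mM KCl, 1 mM EGTA, 200 µM dNTPs) at 37 °C for 2 h. Crude telomerase (50 ng) from telomerase-transfected HEK293T added, 30 °C for 30 min. Compound removed by phenol-chloroform, products ethanol-precipitated, PCR with FAM-tagged primer, 8% native PAGE, phosphoimaging. IC50 ± SD from three experiments.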

A549 [14] = assay: Binding affinity to human TERT promoter DNA sequence in human A549 cells assessed as telomere restriction fragment length at 0.4 uM after 24 days by TeloTAGGG-based chemiluminescence assay (reference value: 3.6 kb); assay type: cell-based; in short: as §5
A549 [15] = assay: Binding affinity to human TERT promoter DNA sequence in human A549 cells assessed as inhibition of telomerase-mediated MTS primer extension after 24 hrs by fluorescence-based TRAP assay; assay type: cell-based
In short: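 A549 cells exposed to compound for 24 h, lysed in CHAPS buffer, protein measured by Bradford. 6 µg lysate protein used as telomerase source in fluorescent TRAP with MTS primer (no G-quadruplex motif), with no phenol-chloroform step. FAM-primer PCR, native PAGE, fluorescence quantified. Mean ± SD of three experiments.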

Homo sapiens [16] = species on record: Homo sapiens; assay: Binding affinity to human TERT2 5'-GGGGGCTGGGCCGGGGACCCGGGAGGGGTCGGGACGGGGCGGGG-3' DNA assessed as induction of intramolecular G-quadruplex formation at 4 uM after 10 hrs by PAGE analysis; in short: as §2
A549 [17] = assay: Antiproliferative activity against human A549 cells assessed as decrease in cell viability at 0.4 uM after 42 days; assay type: functional, cell-based; in short: as §3
A549 [18] = assay: Cytotoxicity against human A549 cells assessed as colony formation at 0.4 uM incubated for 54 days followed by subculturing in compound-free medium measured after 14 days by crystal violet staining method relative to control; assay type: functional; in short: as §1
A549 [19] = assay: Induction of senescence in human A549 cells assessed as cell enlargement at 0.4 uM incubated for 54 days followed by subculturing on compound-free medium measured after 48 hrs by fluorescence microscopic analysis; assay type: functional, cell-based
In short: (§6)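 A549 cells from the long-term treatment replated and grown 48 h. Fixed in 2% formaldehyde/0.2% glutaraldehyde for 5 min at RT. Stained overnight with 1 mg/ml X-gal in pH 6 citrate/phosphate buffer with 5 mM ferro/ferricyanide, 150 mM NaCl, 2 mM MgCl2. Enlarged blue cells scored by microscopy.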

A549 [20] = assay: Binding affinity to human TERT promoter DNA sequence in human A549 cells assessed as telomere restriction fragment length at 0.8 uM after 30 days by TeloTAGGG-based chemiluminescence assay (reference value: 3.6 kb); assay type: cell-based; in short: as §5
A549 [21] = assay: Induction of senescence in human A549 cells assessed as increase in beta-galactosidase activity at 0.4 uM incubated for 54 days followed by subculturing on compound-free medium measured after 48 hrs by fluorescence microscopic analysis; assay type: functional, cell-based; in short: as §6
A549 [22] = assay: Binding affinity to human TERT promoter DNA sequence in human A549 cells assessed as decrease in TERT mRNA expression after 24 hrs by semi-quantitative PCR analysis; assay type: cell-based; in short: as §4
A549 [23] = assay: Antiproliferative activity against human A549 cells assessed as decrease in population doubling at 0.4 uM after 42 days; assay type: functional, cell-based; in short: as §3
A549 [24] = assay: Binding affinity to human TERT promoter DNA sequence in human A549 cells assessed as telomere restriction fragment length at 0.4 uM after 6 days by TeloTAGGG-based chemiluminescence assay (reference value: 3.6 kb); assay type: cell-based; in short: as §5
A549 [25] = assay: Cytotoxicity against human A549 cells assessed as colony formation at 0.4 uM incubated for 6 days followed by subculturing in compound-free medium measured after 14 days by crystal violet staining method relative to control; assay type: functional; in short: as §1
A549 [26] = assay: Binding affinity to human TERT promoter DNA sequence in human A549 cells assessed as telomere restriction fragment length at 0.8 uM after 18 days by TeloTAGGG-based chemiluminescence assay (reference value: 3.6 kb); assay type: cell-based; in short: as §5
A549 [27] = assay: Cytotoxicity against human A549 cells assessed as colony formation at 0.4 uM incubated for 24 days followed by subculturing in compound-free medium measured after 14 days by crystal violet staining method relative to control; assay type: functional; in short: as §1

CCN(CC)CCN1C(=O)c2ccc3c4cccc5c(N6CCNCC6)ccc(c6ccc(c2c36)C1=O)c54
Activity (A549 [1]): 35% | Activity (A549 [2]): Dose-dependent effect | Activity (Homo sapiens [3]): Active | Activity (Homo sapiens [4]): Dose-dependent effect | Activity (A549 [5]): Active | Activity (A549 [6]): 37% | Activity (A549 [7]): 100% | Activity (A549 [8]): 2.9 kilobase | Activity (A549 [9]): inactive | Activity (A549 [10]): Active | Activity (A549 [11]): 3.6 kilobase | Activity (Homo sapiens [12]): Dose-dependent effect | IC50 [13]: 800 nM | inhibition [13]: Dose-dependent effect | Activity (A549 [14]): 3.5 kilobase | Activity (A549 [15]): Dose-dependent effect | Activity (Homo sapiens [16]): Active | Activity (A549 [17]): inactive | Activity (A549 [18]): 60% | Activity (A549 [19]): Active | Activity (A549 [20]): 3.2 kilobase | Activity (A549 [21]): Active | Activity (A549 [22]): Dose-dependent effect | Activity (A549 [23]): Active | Activity (A549 [24]): 3.6 kilobase | Activity (A549 [25]): 100% | Activity (A549 [26]): 3.5 kilobase | Activity (A549 [27]): 73%
